Source: PubChem BioAssay
Runt-SMMHC FRET – blocks binding of human RUNX1 Runt domain to CBFb-SMMHC; inhibition, % at 20 µM; Q01196+Q13951; 220,000 compounds, 0.74% hits; Cerulean-Runt/Venus-CBFb-SMMHC FRET ratio 530/480, 1 h;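 active means mean inhibition across duplicate retests at 20 µM reaching about 50%, limit read from the data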;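 further: 0% = DMSO wells and 100% = wells with excess untagged CBFb-SMMHC; inhibitors lower the FRET ratio by blocking Runt binding to CBFb-SMMHC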
Pemphigus Ab inh – human desmoglein-3 autoantibody binding inhibition; binding (percent of control), % at 10 µM; P32926; DSG3-coupled beads, scFv-anti-DSG3-GFP binding, flow cytometry; hits give low values; 310,000 compounds, 0.48% hits;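 active means binding more than 3 SD below its plate's average and above zero; inconclusive means below that plate limit but binding exactly zero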;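 further: hits lower antibody fragment binding to DSG3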
Target sequence (P32926 whole entry, looked up, the tested form may be a part): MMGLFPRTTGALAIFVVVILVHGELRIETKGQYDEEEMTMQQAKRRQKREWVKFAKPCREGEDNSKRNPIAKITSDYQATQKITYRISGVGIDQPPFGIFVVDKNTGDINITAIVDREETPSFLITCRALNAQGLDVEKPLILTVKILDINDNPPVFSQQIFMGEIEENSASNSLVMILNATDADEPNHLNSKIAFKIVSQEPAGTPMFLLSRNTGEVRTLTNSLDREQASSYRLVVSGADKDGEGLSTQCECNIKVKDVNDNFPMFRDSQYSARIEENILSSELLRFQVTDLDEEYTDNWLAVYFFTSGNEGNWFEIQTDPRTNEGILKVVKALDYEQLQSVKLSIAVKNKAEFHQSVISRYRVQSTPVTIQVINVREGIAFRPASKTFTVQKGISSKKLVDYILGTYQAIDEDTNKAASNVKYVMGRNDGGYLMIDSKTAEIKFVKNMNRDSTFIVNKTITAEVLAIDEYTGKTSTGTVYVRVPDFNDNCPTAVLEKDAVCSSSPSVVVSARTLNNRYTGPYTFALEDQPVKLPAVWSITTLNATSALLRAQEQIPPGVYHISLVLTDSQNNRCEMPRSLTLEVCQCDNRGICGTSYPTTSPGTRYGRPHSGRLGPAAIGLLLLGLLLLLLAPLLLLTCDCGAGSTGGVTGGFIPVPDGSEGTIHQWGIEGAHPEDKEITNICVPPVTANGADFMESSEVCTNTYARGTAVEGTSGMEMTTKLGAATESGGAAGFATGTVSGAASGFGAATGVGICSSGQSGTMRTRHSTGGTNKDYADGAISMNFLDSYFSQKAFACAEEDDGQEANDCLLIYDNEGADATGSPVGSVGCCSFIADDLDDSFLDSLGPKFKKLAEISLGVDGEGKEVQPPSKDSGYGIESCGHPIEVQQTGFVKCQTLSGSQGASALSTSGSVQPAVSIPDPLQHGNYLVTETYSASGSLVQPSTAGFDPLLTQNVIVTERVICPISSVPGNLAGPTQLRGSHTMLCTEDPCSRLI
RanGTP-Imp inh – inhibitors of RanGTP-importin-beta interaction, primary screen, biochemical, FRET, CFP-Ran, YFP-importin-beta, homogeneous | cell-free CFP-Ran/YFP-importin-beta FRET ratio | inhibition, % (no concentration beside the values) | 300,000 compounds, 1.1% hits | AID 2216;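 active means more than half of the replicate wells show a fall in the fluorescence ratio signal beyond about 16%, limit read from the data, passing the limit was not always enough; inconclusive means exactly half of the replicate wells pass the set limit; inactive means fewer than half of replicates pass the limit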;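 further: 0% = DMSO wells and 100% = Ran loaded with GDP instead of GTP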
p-CIP stab down – lowers stability of the mouse p/CIP coactivator protein. decrease of EGFP signal, % at 10 µM. AID 1984. F442A p/CIP-EGFP cells, EGFP fluorescence, 16 h. 290,000 compounds, 0.01% hits. Q05BA5;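 active means EGFP signal decrease of at least 30% at 10 µM or well 3 SD below plate mean, unless failing retest; inactive means the rest, including hits failing retest or dose response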
Hck Nef HTS – human Hck-Nef kinase inhibition. Recombinant Hck-YEEI plus Nef, Z-Lyte FRET kinase assay. inhibition, % at 20 µM. 220,000 compounds, 0.68% hits. AID 463187;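 active means Hck-Nef kinase inhibition above about 50%, limit read from the data; inactive means inhibition below that limit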;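 further: 0% = DMSO with Hck plus Nef and 100% = Hck alone without Nef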
Runt-CBFb FRET – Runt domain-CBFb interaction inhibition | inhibition, % at 20 µM | Cerulean-Runt/Venus-CBFb FRET ratio 530/480, 1 h | 220,000 compounds, 0.46% hits;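 active means inhibition over about 50% at 20 µM in the single-dose screen, limit read from the data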;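 further: 0% = DMSO wells and 100% = excess unlabeled CBFb competitor control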
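Doses: 20 µM compound in 1% DMSO | Material: Cerulean-labeled Runt domain protein | Amount: Each fluorescent fusion protein 100 nM | Schedule: Two 1 h room-temperature incubations shielded from light | Measured by: FRET fluorescence | Evaluation: Loss of energy transfer signal | Controls: Unlabeled CBFb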
An asterisk follows results filed as active; ? = inconclusive; · = not tested or not shown. Only some compounds are listed: those with a hit (about 2.1% of all), similar ones and a draw of the others.

SMILES	Runt-SMMHC FRET	Pemphigus Ab inh	RanGTP-Imp inh	p-CIP stab down	Hck Nef HTS	Runt-CBFb FRET
O=C1COc2ccc(C(=O)COC(=O)Cc3ccc(F)cc3)cc2N1	·	106.8	2.8	·	·	·
CC1=C(C(=O)OCCCBr)C(c2ccc3c(c2)OCO3)NC(=O)N1 (configuration not stated)	·	113.8	?	-8.6	·	·
COc1ccc(OC)c(C2CC(=O)N3CN(c4ccccc4)CSC3=C2C#N)c1 (configuration not stated)	62.0*	97.3	-6.8	-3.0	-0.2	32.9
O=C(CCN1C(=O)[C@@H]2Cc3ccccc3CN2C1=O)NCc1ccccc1Cl	·	?	-2.1	5.1	·	·
CCN1C(=O)CSC1=Nc1ccc(C(=O)OC)cc1	·	95.0	·	·	·	·
Cc1ccc(/C=C/C(=O)OCC(=O)NCc2cccs2)o1	·	121.5	·	·	·	·
CCCNC(=S)N1CCC(NC(=O)Nc2ccc(C)cc2)CC1	1.7	101.3	0.6	-5.4	17.3	-0.7
COc1ccc(-c2noc(CCCc3ccccc3)n2)cc1OC	-4.6	99.7	26.1*	-8.2	0.2	-4.2
CN1Cc2c(N3CCOCC3)nc(SCc3ccccc3)c(C#N)c2CC1(C)C	62.5*	99.0	26.5*	-1.4	2.0	46.7
CC1CC(=O)N(CC(=O)Nc2ccccc2F)c2ccccc2S1(=O)=O (configuration not stated)	·	·	0.5	-5.3	·	·
N=c1c(C(=O)NCC2CCCO2)cc2c(=O)n3ccccc3nc2n1Cc1ccccc1 (configuration not stated)	·	?	179.9*	3.6	·	·
O=C(O)C(CO)N=Cc1c(O)c2ccccc2oc1=O (configuration not stated)	-0.3	105.1	-0.4	-2.0	15.2	-2.1
O=C(CSc1nc(-c2ccccc2)cc(=O)[nH]1)NCc1ccc2c(c1)OCO2	-0.1	67.9*	2.6	-12.9	1.0	-1.2
CCN(CCCNC(=O)Cn1ncc2c([nH]c3ccc(C)cc32)c1=O)Cc1ccccc1	·	·	-1.8	7.7	·	·
CCn1nc(NC(=O)c2cccnc2)c2cc3cccc(C)c3nc21	-22.2	96.6	-18.3	-21.6	6.2	11.3
COc1ccc(Cl)cc1NC(=O)c1c(-c2ccccc2)noc1C	-0.7	90.6	-1.5	-1.4	8.9	-3.1
O=C(NCCN1CCN(c2ccc([N+](=O)[O-])cc2)CC1)NCc1ccccc1	·	122.3	-1.1	-9.1	·	·
Cc1ccc(NS(=O)(=O)c2ccc(NC(=O)CSc3ccc(Cl)cc3)cc2)c(C)c1	6.8	101.1	6.9	0.7	0.7	·
CSC1=N/C(=C\c2c(F)cccc2Cl)C(=O)S1	1.7	99.7	-2.1	-23.8	1.9	1.6
O=C(O)COc1ccccc1Cc1ccccc1	142.7	101.3	0.0	-1.4	-1.7	88.1*
CCN1CCN(Cc2c(O)ccc3c2O/C(=C\c2ccc(C)cc2)C3=O)CC1	92.5*	110.2	21.5*	-20.4	16.1	19.6
CC(C)c1ccc(C(=O)NC(=S)Nc2ccc3[nH]c(=O)[nH]c3c2)cc1	2.4	99.7	2.3	-10.6	20.5	5.8
O=C(CSc1nc(-c2ccccc2Cl)ns1)NCc1ccc2c(c1)OCO2	2.7	74.7*	1.9	2.2	-2.3	2.3
O=C(CN1C(=O)S/C(=C\c2cc(Cl)c(O)c(Cl)c2)C1=O)Nc1ccccc1	·	103.1	50.8*	-16.2	·	·
CC(=O)c1ccc(C(=O)N2CCC(CO)(Cc3cccc(C(F)(F)F)c3)CC2)cc1	0.1	103.2	-2.6	-1.5	-4.6	-4.7
SMILES	Runt-SMMHC FRET	Pemphigus Ab inh	RanGTP-Imp inh	p-CIP stab down	Hck Nef HTS	Runt-CBFb FRET
CC(C)CN(CC(C)C)c1nn[nH]n1	·	85.6*	·	·	·	·
COCc1cc(C)nc(SCC(=O)Nc2cccc3cccnc23)c1C#N	5.6	23.3*	3.6	-11.7	28.8	1.3
Cc1ccc(C2=CC(c3ccccc3)n3ncnc3N2)cc1 (configuration not stated)	·	104.4	-5.4	·	·	·
CC(C)(C)[C@H]1C=C(C(=O)O)O[C@@H](OCc2ccc(CO)cc2)C1	·	96.0	0.3	·	·	·
COc1ccc(COC(=O)c2ccc(Br)c(S(=O)(=O)N3CCOCC3)c2)cc1F	·	100.6	3.1	·	·	·
Cc1nn(CCO)c(N)c1C1(O)C(=O)Nc2c(Cl)cc(Cl)cc21 (configuration not stated)	2.2	100.0	?	0.7	21.4	-0.9
CCc1ccc(/C=C2\Oc3c(ccc(O)c3CN3CCN(C)CC3)C2=O)cc1	81.2*	100.1	?	-7.5	-18.1	-10.4
Cc1ccc(C(=O)N/N=C\c2ccc(-c3ccc(Cl)cc3)o2)cn1	0.8	92.4*	-1.5	-5.5	-0.5	4.1
N#Cc1c(-c2ccccc2)nc(SCC(=O)N2c3ccccc3Sc3ccccc32)[nH]c1=O	-9.9	92.5	-0.9	-1.5	82.0*	-5.6
Cc1ccccc1-n1nc2c(c1NC(=O)c1cc3ccccc3oc1=O)CS(=O)(=O)C2	39.2	·	16.8*	3.5	0.7	10.4
CCCCNC(=O)c1ccc2nc(-c3ccco3)c(-c3ccco3)nc2c1	-11.1	94.5	3.0	-0.1	25.1	1.3
O=C(Nc1nccs1)c1cnc2sccn2c1=O	·	98.5	·	·	·	·
O=C(NCc1ccco1)c1cnn2c1NC(c1ccc(Br)cc1)CC2C(F)(F)F (configuration not stated)	7.0	115.8	24.9*	3.7	0.8	0.1
O=C(NC(=S)Nc1cccc(S(=O)(=O)NC2=NCCC2)c1)c1cc(-c2ccco2)nc2ccccc12	-5.8	104.0	-2.1	1.2	26.8	-9.4
COc1cc(C2C(C#N)=C(N)Oc3cc(C)n(CC4CCCO4)c(=O)c32)cc2c1OCO2 (configuration not stated)	-1.2	103.1	-3.9	9.6	-0.4	1.4
C=CCSc1nc(N)c2c3c(sc2n1)CN(C)CC3	·	102.5	18.5*	0.8	·	·
COc1ccnc(N2CCN(c3cccc(C(F)(F)F)c3)CC2)c1C#N	-2.8	79.2*	-5.2	-2.1	-0.5	-4.4
C[C@H](CO)N1C[C@H](C)[C@@H](CN(C)Cc2ccc(C(=O)Nc3ccccc3N)cc2)Oc2c(NC(=O)C3CCCCC3)cccc2C1=O	·	100.7	·	·	·	·
CCOC(=O)C(C)c1c(C(=O)c2ccc(C)nc2)c2ccccc2n1C (configuration not stated)	52.1*	·	-1.3	-9.2	2.3	4.0
Cc1nc(NCCCn2ccnc2)c2ccccc2n1	-3.9	134.7	-0.9	-2.6	-6.7	-0.8
Cc1c(-n2c(SCC(=O)O)nnc2-c2ccccc2Br)c(=O)n(-c2ccccc2)n1C	-2.4	96.1	7.2	-7.4	-1.2	0.2
O=C(NC(=S)N1CCCCC1CO)c1cc(Br)ccc1Cl (configuration not stated)	·	99.5	·	·	·	·
Cc1occc1C(=O)NNC1=CC(=O)CC(C)(C)C1	0.4	96.9	25.7*	-2.3	-3.6	2.4
Cc1nn(C)c(Cl)c1CN1CCN(C2CCCCC2)C(CCO)C1 (configuration not stated)	-5.0	99.3	4.2	-1.2	18.6	117.5*
CC(=O)N1c2ccc(S(=O)(=O)N(C)CC(=O)NCc3ccc(C)cc3)cc2CC1C (configuration not stated)	·	·	2.2	-14.5	·	·
